Reference: ChEMBL document CHEMBL1833929, “Design, synthesis and anticancer activity of novel dihydrobenzofuro[4,5-b][1,8]naphthyridin-6-one derivatives” (Bioorg Med Chem Lett, 2011)

Assays:
[1] = Cell cycle arrest in human MCF7/ADR cells assessed as accumulation at G1 phase at 0.1 uM after 48 hrs using propidium iodide staining by flow cytometry (reference value: 62.15 +/- 3.14 %); type: functional, cell-based; conditions: NCI/ADR-RES
Method in brief: (§1)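 MCF-7/ADR cells exposed to test agent for 48 h, collected, washed and suspended in cold PBS. Fixed in chilled 75% methanol, then stained with PI solution (100 µg/mL RNase, 10 µg/mL PI in PBS). Phase distribution (G1, S, G2/M) determined by flow cytometry. Mean ± SEM of three independent experiments; one-way ANOVA with Newman–Keuls post hoc test, p<0.05.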

LNCaP [2] = test: Ratio of IC50 for androgen receptor-negative human PC3 cells to IC50 for androgen receptor-positive human LNCAP cells; type: functional
[3] = Cell cycle arrest in human MCF7/ADR cells assessed as accumulation at G2/M phase at 0.1 uM after 48 hrs using propidium iodide staining by flow cytometry (reference value: 22.51 +/- 1.5 %); type: functional, cell-based; conditions: NCI/ADR-RES; method in brief: as §1
MCF7 [4] = test: Ratio of doxorubicin IC50 to compound IC50 for estrogen receptor-positive human MCF7 cells after 48 hrs by MTT assay; type: functional
[5] = Cell cycle arrest in human MCF7/ADR cells assessed as accumulation at G1 phase at 0.2 uM after 48 hrs using propidium iodide staining by flow cytometry (reference value: 62.15 +/- 3.14 %); type: functional, cell-based; conditions: NCI/ADR-RES; method in brief: as §1
[6] = Cell cycle arrest in human MCF7/ADR cells assessed as accumulation at G1 phase at 0.05 uM after 48 hrs using propidium iodide staining by flow cytometry (reference value: 62.15 +/- 3.14 %); type: functional, cell-based; conditions: NCI/ADR-RES; method in brief: as §1
DU-145 [7] = test: Ratio of IC50 for androgen receptor-negative human PC3 cells to IC50 for human DU145 cells; type: functional
MCF7 [8] = test: Cytotoxicity against estrogen receptor-positive human MCF7 cells after 24 hrs by MTT assay; type: functional, cell-based; conditions: MCF7, 24 h
Method in brief: (§2)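 Cells kept in RPMI-1640 with 10% heat-inactivated FBS, 1.25 mM HEPES and 1% penicillin/streptomycin. Seeded at 2×10^3 cells/well and grown 48 h, then treated with a range of concentrations for 24 or 48 h. MTT (5 mg/mL) added for 4 h at 37 °C, formazan dissolved in DMSO, absorbance read at 540 nm. Triplicate. IC50 from log concentration vs % viability loss; doxorubicin reference.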

[9] = Cell cycle arrest in human MCF7/ADR cells assessed as accumulation at G2/M phase at 0.05 uM after 48 hrs using propidium iodide staining by flow cytometry (reference value: 22.51 +/- 1.5 %); type: functional, cell-based; conditions: NCI/ADR-RES; method in brief: as §1
DU-145 [10] = test: Cytotoxicity against human DU145 cells after 48 hrs by MTT assay; type: functional, cell-based; conditions: DU-145, 48 h; method in brief: as §2
DU-145 [11] = test: Cytotoxicity against human DU145 cells after 24 hrs by MTT assay; type: functional, cell-based; conditions: DU-145, 24 h; method in brief: as §2
LNCaP [12] = test: Cytotoxicity against androgen receptor-positive human LNCAP cells after 48 hrs by MTT assay; type: functional, cell-based; method in brief: as §2
PC-3 [13] = test: Cytotoxicity against androgen receptor-negative human PC3 cells after 24 hrs by MTT assay; type: functional, cell-based; conditions: PC-3, 24 h; method in brief: as §2
PC-3 [14] = test: Cytotoxicity against androgen receptor-negative human PC3 cells after 48 hrs by MTT assay; type: functional, cell-based; conditions: PC-3, 48 h; method in brief: as §2
LNCaP [15] = test: Cytotoxicity against androgen receptor-positive human LNCAP cells after 24 hrs by MTT assay; type: functional, cell-based; method in brief: as §2
[16] = Cell cycle arrest in human MCF7/ADR cells assessed as accumulation at S phase at 0.05 uM after 48 hrs using propidium iodide staining by flow cytometry (reference value: 15.34 +/- 0.98 %); type: functional, cell-based; conditions: NCI/ADR-RES; method in brief: as §1
NCI/ADR-RES = test: Ratio of IC50 for androgen receptor-negative human PC3 cells to IC50 for human MCF7/ADR cells; type: functional
MCF7 [17] = test: Ratio of IC50 for androgen receptor-negative human PC3 cells to IC50 for estrogen receptor-positive human MCF7 cells; type: functional
[18] = Cell cycle arrest in human MCF7/ADR cells assessed as accumulation at G2/M phase at 0.2 uM after 48 hrs using propidium iodide staining by flow cytometry (reference value: 22.51 +/- 1.5 %); type: functional, cell-based; conditions: NCI/ADR-RES; method in brief: as §1
[19] = Cytotoxicity against human MCF7/ADR cells after 24 hrs by MTT assay; type: functional, cell-based; conditions: NCI/ADR-RES; method in brief: as §2
MCF7 [20] = test: Cytotoxicity against estrogen receptor-positive human MCF7 cells after 48 hrs by MTT assay; type: functional, cell-based; conditions: MCF7, 48 h; method in brief: as §2
[21] = Cell cycle arrest in human MCF7/ADR cells assessed as accumulation at S phase at 0.2 uM after 48 hrs using propidium iodide staining by flow cytometry (reference value: 15.34 +/- 0.98 %); type: functional, cell-based; conditions: NCI/ADR-RES; method in brief: as §1
[22] = Cytotoxicity against human MCF7/ADR cells after 48 hrs by MTT assay; type: functional, cell-based; conditions: NCI/ADR-RES; method in brief: as §2
[23] = Cell cycle arrest in human MCF7/ADR cells assessed as accumulation at S phase at 0.1 uM after 48 hrs using propidium iodide staining by flow cytometry (reference value: 15.34 +/- 0.98 %); type: functional, cell-based; conditions: NCI/ADR-RES; method in brief: as §1
[24] = Cell cycle arrest in human MCF7/ADR cells assessed as accumulation at G2/M phase at 5 uM after 48 hrs using propidium iodide staining by flow cytometry (reference value: 22.51 +/- 1.5 %); type: functional, cell-based; conditions: NCI/ADR-RES; method in brief: as §1
[25] = Cell cycle arrest in human MCF7/ADR cells assessed as accumulation at S phase at 5 uM after 48 hrs using propidium iodide staining by flow cytometry (reference value: 15.34 +/- 0.98 %); type: functional, cell-based; conditions: NCI/ADR-RES; method in brief: as §1
[26] = Cell cycle arrest in human MCF7/ADR cells assessed as accumulation at G1 phase at 5 uM after 48 hrs using propidium iodide staining by flow cytometry (reference value: 62.15 +/- 3.14 %); type: functional, cell-based; conditions: NCI/ADR-RES; method in brief: as §1

Row | Compound | Activity [1] | Activity [3] | Activity [5] | Activity [6] | IC50 (MCF7 [8]) | Activity [9] | IC50 (DU-145 [10]) | IC50 (DU-145 [11]) | IC50 (LNCaP [12]) | IC50 (PC-3 [13]) | IC50 (PC-3 [14]) | IC50 (LNCaP [15]) | Activity [16] | Activity [18] | IC50 [19] | IC50 (MCF7 [20]) | Activity [21] | IC50 [22] | Activity [23] | further results
1 | COc1cc2c(c3c1c(=O)c1cccnc1n3C)C[C@H]([C@]1(C)CO1)O2 (racemic) | 64.6% | 21.8% | 55.2% | 68.4% | 1840 nM | 20.5% | 840 nM | 2360 nM | 860 nM | 4670 nM | 2150 nM | 2480 nM | 11.2% | 28.3% | 2210 nM | 1020 nM | 16.6% | 920 nM | 13.6% | Ratio IC50 (LNCaP [2]): 2; Ratio IC50 (MCF7 [4]): 1.5; Ratio IC50 (DU-145 [7]): 2; Ratio IC50 (NCI/ADR-RES): 2; Ratio IC50 (MCF7 [17]): 2
2 | COc1cccc2c1C(=O)c1c(O)c3c(c(O)c1C2=O)C[C@@](O)(C(=O)CO)C[C@@H]3O[C@H]1C[C@H](N)[C@H](O)[C@H](C)O1 [DOXORUBICIN] |  |  |  |  |  |  | 580 nM | 6240 nM | 1660 nM | 4100 nM | 1220 nM | 7420 nM |  |  | > 20000 nM |  |  | 13600 nM |  | Activity [24]: 24.6%; Activity [25]: 21.9%; Activity [26]: 53.3%
3 | COc1cc2c(c3c1c(=O)c1cccnc1n3C)C[C@H]([C@@]1(C)CO1)O2 (racemic) | 57.4% | 33.7% | 51.2% | 63.5% | 660 nM | 24.1% | 150 nM | 550 nM | 140 nM | 560 nM | 300 nM | 480 nM | 12.4% | 41.1% | 490 nM | 260 nM | 7.68% | 150 nM | 8.97% | 
